# The source made the active and inactive calls. No cut-off for these calls is given here.
# Columns and labels:
# Homo sapiens = organism: Homo sapiens; experiment: Ratio of human TLR7 activity to human TLR8 activity
# Method in brief: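 TLR7/TLR8 ratio computed from fold NF-κB (SEAP reporter) activation in HEK293 cells stably expressing human TLR7 versus TLR8, compounds at 50 μg/mL, 18 h exposure; representative of three independent experiments.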
# [1] = molecular target: Toll-like receptor 3 (Homo sapiens) (UniProt O15455); experiment: Activation of human TLR3 expressed in HEK293 assessed as induction of NF-kappaB activity reporter gene assay; assay type: cell-based
# Sequence of Toll-like receptor 3 (Homo sapiens) (O15455 whole entry): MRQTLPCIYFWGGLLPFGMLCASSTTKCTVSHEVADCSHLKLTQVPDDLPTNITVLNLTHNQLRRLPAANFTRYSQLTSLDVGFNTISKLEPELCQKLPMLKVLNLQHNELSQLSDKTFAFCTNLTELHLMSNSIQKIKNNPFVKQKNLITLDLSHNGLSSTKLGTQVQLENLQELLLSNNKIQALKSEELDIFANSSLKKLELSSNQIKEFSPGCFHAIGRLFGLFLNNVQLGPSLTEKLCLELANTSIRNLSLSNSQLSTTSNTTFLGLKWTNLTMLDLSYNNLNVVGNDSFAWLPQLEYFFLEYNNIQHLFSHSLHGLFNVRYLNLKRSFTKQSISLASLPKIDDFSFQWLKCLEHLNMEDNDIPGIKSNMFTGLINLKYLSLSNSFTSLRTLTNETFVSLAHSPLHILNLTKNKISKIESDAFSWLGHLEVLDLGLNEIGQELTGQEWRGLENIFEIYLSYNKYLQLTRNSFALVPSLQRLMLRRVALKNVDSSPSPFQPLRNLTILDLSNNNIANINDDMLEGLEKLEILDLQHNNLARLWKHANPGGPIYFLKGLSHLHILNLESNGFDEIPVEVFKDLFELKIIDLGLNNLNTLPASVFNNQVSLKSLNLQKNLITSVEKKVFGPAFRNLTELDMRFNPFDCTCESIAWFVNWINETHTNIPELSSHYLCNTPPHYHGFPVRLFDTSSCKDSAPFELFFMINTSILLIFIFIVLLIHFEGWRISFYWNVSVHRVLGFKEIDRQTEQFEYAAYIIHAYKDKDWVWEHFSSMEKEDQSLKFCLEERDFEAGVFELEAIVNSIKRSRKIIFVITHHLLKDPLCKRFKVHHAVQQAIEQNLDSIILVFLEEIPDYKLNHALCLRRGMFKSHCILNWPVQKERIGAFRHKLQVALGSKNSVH
# [2] = molecular target: T1, Toll-like receptor 7 (Homo sapiens) (UniProt Q9NYK1); experiment: Activation of human TLR7 expressed in HEK293XL assessed as fold induction of NF-kappaB activity at 50 ug/ml after 18 hrs by reporter gene assay relative to control
# T1 sequence (whole entry): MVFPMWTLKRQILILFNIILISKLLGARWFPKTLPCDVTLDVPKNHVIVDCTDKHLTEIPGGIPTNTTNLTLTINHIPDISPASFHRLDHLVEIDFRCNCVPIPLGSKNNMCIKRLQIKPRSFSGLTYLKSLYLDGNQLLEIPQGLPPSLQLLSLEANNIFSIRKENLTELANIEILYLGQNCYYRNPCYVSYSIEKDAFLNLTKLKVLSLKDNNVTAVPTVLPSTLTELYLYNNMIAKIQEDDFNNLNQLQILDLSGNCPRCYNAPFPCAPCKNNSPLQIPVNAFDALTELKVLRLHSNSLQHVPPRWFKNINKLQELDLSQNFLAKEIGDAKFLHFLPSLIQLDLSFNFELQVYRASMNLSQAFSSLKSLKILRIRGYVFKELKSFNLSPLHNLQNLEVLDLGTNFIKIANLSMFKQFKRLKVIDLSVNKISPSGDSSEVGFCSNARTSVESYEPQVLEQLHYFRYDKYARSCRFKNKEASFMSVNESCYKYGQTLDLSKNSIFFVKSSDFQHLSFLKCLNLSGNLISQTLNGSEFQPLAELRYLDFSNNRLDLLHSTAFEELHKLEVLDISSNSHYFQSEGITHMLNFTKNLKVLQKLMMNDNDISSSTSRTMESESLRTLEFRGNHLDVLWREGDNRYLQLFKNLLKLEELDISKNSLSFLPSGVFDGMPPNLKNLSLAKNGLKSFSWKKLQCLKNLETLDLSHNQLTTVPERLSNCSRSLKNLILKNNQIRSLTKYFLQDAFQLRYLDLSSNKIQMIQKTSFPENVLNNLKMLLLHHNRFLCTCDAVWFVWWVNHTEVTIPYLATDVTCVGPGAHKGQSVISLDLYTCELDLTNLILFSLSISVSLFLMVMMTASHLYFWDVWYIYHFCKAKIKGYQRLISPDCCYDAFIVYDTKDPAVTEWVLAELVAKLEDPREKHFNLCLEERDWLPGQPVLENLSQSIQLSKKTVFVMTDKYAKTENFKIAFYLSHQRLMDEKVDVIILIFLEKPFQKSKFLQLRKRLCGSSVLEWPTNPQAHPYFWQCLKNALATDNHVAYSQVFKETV
# Method in brief: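 HEK293 cells stably expressing human TLR7 or TLR8, transiently transfected with SEAP reporter plasmid; medium replaced, SIMRA compounds added, 18 h incubation. Supernatant SEAP measured by QuantiBlue; expressed as fold increase in NF-κB activity over PBS control. Tabulated data at 50 μg/mL, representative of three independent experiments.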
# Splenocyte [3] = experiment: Immunomodulatory activity in C57BL/6 mouse splenocytes bearing TLR7 receptor assessed as IL12 release at 100 ug/ml after 24 hrs by ELISA; assay type: functional, cell-based
# Method in brief: (§1)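 C57BL/6 splenocytes in RPMI 1640 with 10% FBS, penicillin/streptomycin, 2 mM L-glutamine, plated at 5 × 10^6 cells/mL; compounds in PBS added, 37 °C for 24 h. Supernatant IL-12 and IL-6 by ELISA; representative of three independent experiments.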
# [4] = molecular target: T2, Toll-like receptor 9 (Mus musculus) (UniProt Q9EQU3); experiment: Activation of mouse TLR9 expressed in HEK293 assessed as induction of NF-kappaB activity reporter gene assay; assay type: cell-based
# T2 sequence (whole entry): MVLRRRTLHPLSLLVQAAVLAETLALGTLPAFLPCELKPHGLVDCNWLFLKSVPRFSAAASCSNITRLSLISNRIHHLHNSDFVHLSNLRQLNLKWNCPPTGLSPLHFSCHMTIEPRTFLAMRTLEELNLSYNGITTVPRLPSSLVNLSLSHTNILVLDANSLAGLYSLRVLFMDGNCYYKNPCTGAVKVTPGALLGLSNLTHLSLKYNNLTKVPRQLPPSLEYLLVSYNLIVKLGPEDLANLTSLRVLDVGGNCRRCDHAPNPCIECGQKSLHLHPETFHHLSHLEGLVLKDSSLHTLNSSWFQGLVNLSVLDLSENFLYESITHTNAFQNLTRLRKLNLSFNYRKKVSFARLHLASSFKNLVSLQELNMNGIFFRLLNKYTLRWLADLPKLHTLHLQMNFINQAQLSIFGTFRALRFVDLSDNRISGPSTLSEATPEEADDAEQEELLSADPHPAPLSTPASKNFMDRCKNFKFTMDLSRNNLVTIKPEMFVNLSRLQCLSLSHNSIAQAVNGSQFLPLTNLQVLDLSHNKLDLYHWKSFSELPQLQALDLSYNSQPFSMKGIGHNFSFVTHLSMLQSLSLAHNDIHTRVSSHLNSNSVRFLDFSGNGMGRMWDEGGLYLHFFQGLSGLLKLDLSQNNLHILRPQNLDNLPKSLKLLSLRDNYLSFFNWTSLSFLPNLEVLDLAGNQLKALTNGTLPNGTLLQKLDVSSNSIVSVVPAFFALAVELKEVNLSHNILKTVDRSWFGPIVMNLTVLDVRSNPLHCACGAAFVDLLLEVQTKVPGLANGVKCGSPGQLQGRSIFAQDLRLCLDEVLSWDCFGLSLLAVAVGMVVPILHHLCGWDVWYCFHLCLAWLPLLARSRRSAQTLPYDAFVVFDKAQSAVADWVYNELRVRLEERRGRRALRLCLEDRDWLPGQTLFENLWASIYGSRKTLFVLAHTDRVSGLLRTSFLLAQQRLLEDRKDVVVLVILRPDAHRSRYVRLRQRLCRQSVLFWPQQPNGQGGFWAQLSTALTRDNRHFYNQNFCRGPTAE
# Splenocyte [5] = experiment: Immunomodulatory activity in C57BL/6 mouse splenocytes bearing TLR7 receptor assessed as IL6 release at 100 ug/ml after 24 hrs by ELISA; assay type: functional, cell-based; method in brief: as §1
Ratio (Homo sapiens),Activity [1],fold change (FC) [2],Activity (Splenocyte [3]),Activity [4],Activity (Splenocyte [5]),Structure (SMILES)
3,inactive,14.7,Active,inactive,Active,Nc1ccn([C@@H]2O[C@H](COP(=O)(S)O[C@H]3[C@@H](O)[C@H](n4cnc5c(N)ncnc54)O[C@@H]3CO)[C@@H](OP(=O)(S)OC[C@H]3O[C@@H](n4ccc(=O)[nH]c4=O)[C@H](O)[C@@H]3OP(=O)(S)OC[C@H]3O[C@@H](n4ccc(=O)[nH]c4=O)[C@H](O)[C@@H]3OP(=O)(S)OC[C@H]3O[C@@H](n4ccc5c(=O)[nH]c(N)nc54)[C@H](O)[C@@H]3OP(=O)(S)OC[C@H]3O[C@@H](n4cnc5c(N)ncnc54)[C@H](O)[C@@H]3OP(=O)(S)OC[C@H]3O[C@@H](n4cnc5c(N)ncnc54)[C@H](O)[C@@H]3OP(=O)(S)OC[C@H]3O[C@@H](n4ccc(N)nc4=O)[C@H](O)[C@@H]3OP(=O)(S)OC[C@H]3O[C@@H](n4ccc(=O)[nH]c4=O)[C@H](O)[C@@H]3OP(=O)(S)OC[C@H]3O[C@@H](n4ccc(=O)[nH]c4=O)[C@H](O)[C@@H]3OP(=O)(S)OC[C@H]3O[C@@H](n4ccc5c(=O)[nH]c(N)nc54)[C@H](O)[C@@H]3OP(=O)(S)OCC(O)COP(=O)(S)O[C@H]3[C@@H](O)[C@H](n4ccc5c(=O)[nH]c(N)nc54)O[C@@H]3COP(=O)(S)O[C@H]3[C@@H](O)[C@H](n4ccc(=O)[nH]c4=O)O[C@@H]3COP(=O)(S)O[C@H]3[C@@H](O)[C@H](n4ccc(=O)[nH]c4=O)O[C@@H]3COP(=O)(S)O[C@H]3[C@@H](O)[C@H](n4ccc(N)nc4=O)O[C@@H]3COP(=O)(S)O[C@H]3[C@@H](O)[C@H](n4cnc5c(N)ncnc54)O[C@@H]3COP(=O)(S)O[C@H]3[C@@H](O)[C@H](n4cnc5c(N)ncnc54)O[C@@H]3COP(=O)(S)O[C@H]3[C@@H](O)[C@H](n4ccc5c(=O)[nH]c(N)nc54)O[C@@H]3COP(=O)(S)O[C@H]3[C@@H](O)[C@H](n4ccc(=O)[nH]c4=O)O[C@@H]3COP(=O)(S)O[C@H]3[C@@H](O)[C@H](n4ccc(=O)[nH]c4=O)O[C@@H]3COP(=O)(S)O[C@H]3[C@@H](O)[C@H](n4ccc(N)nc4=O)O[C@@H]3COP(=O)(S)O[C@H]3[C@@H](O)[C@H](n4cnc5c(N)ncnc54)O[C@@H]3CO)[C@H]2O)c(=O)n1 (some centres not stated)
6.5,inactive,9.1,Active,inactive,Active,Nc1ccn([C@@H]2O[C@H](COP(=O)(S)O[C@H]3[C@@H](O)[C@H](n4cnc5c(N)ncnc54)O[C@@H]3CO)[C@@H](OP(=O)(S)OC[C@H]3O[C@@H](n4ccc(=O)[nH]c4=O)[C@H](O)[C@@H]3OP(=O)(S)OC[C@H]3O[C@@H](n4ccc(=O)[nH]c4=O)[C@H](O)[C@@H]3OP(=O)(S)OC[C@H]3O[C@@H](n4ccc5c(=O)[nH]c(N)nc54)[C@H](O)[C@@H]3OP(=O)(S)OC[C@H]3O[C@@H](n4cnc5c(N)ncnc54)[C@H](O)[C@@H]3OP(=O)(S)OC[C@H]3O[C@@H](n4ccc(N)nc4=O)[C@H](O)[C@@H]3OP(=O)(S)OC[C@H]3O[C@@H](n4ccc(=O)[nH]c4=O)[C@H](O)[C@@H]3OP(=O)(S)OC[C@H]3O[C@@H](n4ccc(=O)[nH]c4=O)[C@H](O)[C@@H]3OP(=O)(S)OC[C@H]3O[C@@H](n4ccc5c(=O)[nH]c(N)nc54)[C@H](O)[C@@H]3OP(=O)(S)OC[C@H]3O[C@@H](n4cnc5c(N)ncnc54)[C@H](O)[C@@H]3OP(=O)(S)OCC(O)COP(=O)(S)O[C@H]3[C@@H](O)[C@H](n4cnc5c(N)ncnc54)O[C@@H]3COP(=O)(S)O[C@H]3[C@@H](O)[C@H](n4ccc5c(=O)[nH]c(N)nc54)O[C@@H]3COP(=O)(S)O[C@H]3[C@@H](O)[C@H](n4ccc(=O)[nH]c4=O)O[C@@H]3COP(=O)(S)O[C@H]3[C@@H](O)[C@H](n4ccc(=O)[nH]c4=O)O[C@@H]3COP(=O)(S)O[C@H]3[C@@H](O)[C@H](n4ccc(N)nc4=O)O[C@@H]3COP(=O)(S)O[C@H]3[C@@H](O)[C@H](n4cnc5c(N)ncnc54)O[C@@H]3COP(=O)(S)O[C@H]3[C@@H](O)[C@H](n4ccc5c(=O)[nH]c(N)nc54)O[C@@H]3COP(=O)(S)O[C@H]3[C@@H](O)[C@H](n4ccc(=O)[nH]c4=O)O[C@@H]3COP(=O)(S)O[C@H]3[C@@H](O)[C@H](n4ccc(=O)[nH]c4=O)O[C@@H]3COP(=O)(S)O[C@H]3[C@@H](O)[C@H](n4ccc(N)nc4=O)O[C@@H]3COP(=O)(S)O[C@H]3[C@@H](O)[C@H](n4cnc5c(N)ncnc54)O[C@@H]3CO)[C@H]2O)c(=O)n1 (some centres not stated)

# From ChEMBL document CHEMBL1154352, “Toll-like receptor 7 selective synthetic oligoribonucleotide agonists: synthesis and structure-activity relationship studies” (J Med Chem, 2009)
